Columns and labels:
Type in all cases: functional, cell-based
[1] = Cytotoxicity against multidrug-resistant human KBVIN cells after 72 hrs by sulforhodamine B assay
Procedure, shortened: (§1)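 Cells seeded at 3-5 × 10^3 per well in RPMI-1640 with 10% FBS containing various sample concentrations, incubated 72 h. Attached cells fixed with cold 50% trichloroacetic acid for 30 min, stained with 0.04% SRB for 30 min, bound dye solubilized in 10 mM Tris-base, absorbance read at 515 nm. Triplicate experiments; KBvin is a vincristine-selected MDR KB subline.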

KB = assay: Cytotoxicity against human KB cells after 72 hrs by sulforhodamine B assay; procedure, shortened: as §1
A549 = assay: Cytotoxicity against human A549 cells after 72 hrs by sulforhodamine B assay; settings: A549, 72 h; procedure, shortened: as §1
DU-145 = assay: Cytotoxicity against human DU145 cells after 72 hrs by sulforhodamine B assay; settings: DU-145, 72 h; procedure, shortened: as §1

Structure (SMILES): COc1cc([C@@H]2c3cc4c(cc3[C@@H](NC(=O)NS(=O)(=O)c3ccccc3)[C@H]3COC(=O)[C@H]23)OCO4)cc(OC)c1O
- IC50 [1]: 8.76 µM
- IC50 (KB): 8.38 µM
- IC50 (A549): 8.25 µM
- IC50 (DU-145): 8.1 µM

Structure (SMILES): COc1ccc(S(=O)(=O)NC(=O)N[C@@H]2c3cc4c(cc3[C@@H](c3cc(OC)c(O)c(OC)c3)[C@H]3C(=O)OC[C@@H]32)OCO4)cc1
- IC50 [1]: 8.79 µM
- IC50 (KB): 9.49 µM
- IC50 (A549): 7.67 µM
- IC50 (DU-145): 9.66 µM

Structure (SMILES): COc1cc([C@@H]2c3cc4c(cc3[C@@H](NC(=O)NS(=O)(=O)c3ccc(C)cc3)[C@H]3COC(=O)[C@H]23)OCO4)cc(OC)c1O
- IC50 [1]: > 20 µM
- IC50 (KB): > 20 µM
- IC50 (A549): > 20 µM
- IC50 (DU-145): > 20 µM

Structure (SMILES): COc1cc([C@@H]2c3cc4c(cc3[C@@H](NC(=O)NS(=O)(=O)c3ccc(C(C)C)cc3)[C@H]3COC(=O)[C@H]23)OCO4)cc(OC)c1O
- IC50 [1]: 8.35 µM
- IC50 (KB): 9.51 µM
- IC50 (A549): 7.72 µM
- IC50 (DU-145): 9.32 µM

Structure (SMILES): COc1cc([C@@H]2c3cc4c(cc3[C@@H](NC(=O)NS(=O)(=O)c3ccc(F)cc3)[C@H]3COC(=O)[C@H]23)OCO4)cc(OC)c1O
- IC50 [1]: 7.92 µM
- IC50 (KB): 9 µM
- IC50 (A549): 7.82 µM
- IC50 (DU-145): 9.61 µM

Structure (SMILES): COc1cc([C@@H]2c3cc4c(cc3[C@@H](NC(=O)NS(=O)(=O)c3ccc(Cl)cc3)[C@H]3COC(=O)[C@H]23)OCO4)cc(OC)c1O
- IC50 [1]: 7.95 µM
- IC50 (KB): 10.6 µM
- IC50 (A549): 9.03 µM
- IC50 (DU-145): 11.5 µM

Structure (SMILES): COc1cc([C@@H]2c3cc4c(cc3[C@@H](NC(=O)NS(=O)(=O)Cc3ccccc3)[C@H]3COC(=O)[C@H]23)OCO4)cc(OC)c1O
- IC50 [1]: 14 µM
- IC50 (KB): 11.8 µM
- IC50 (A549): 8.63 µM
- IC50 (DU-145): 11.2 µM

Structure (SMILES): COc1ccc(S(=O)(=O)NC(=O)N[C@@H]2c3cc4c(cc3[C@@H](c3cc(OC)c(O)c(OC)c3)[C@H]3C(=O)OC[C@@H]32)OCO4)c(OC)c1
- IC50 [1]: 8.56 µM
- IC50 (KB): 8.08 µM
- IC50 (A549): 8 µM
- IC50 (DU-145): 8.51 µM

Structure (SMILES): COc1cc([C@@H]2c3cc4c(cc3[C@@H](NC(=O)NS(=O)(=O)c3ccc5ccccc5c3)[C@H]3COC(=O)[C@H]23)OCO4)cc(OC)c1O
- IC50 [1]: 8.62 µM
- IC50 (KB): 9.7 µM
- IC50 (A549): 8.49 µM
- IC50 (DU-145): 10.5 µM

Structure (SMILES): COc1cc([C@@H]2c3cc4c(cc3[C@@H](NC(=O)NS(C)(=O)=O)[C@H]3COC(=O)[C@H]23)OCO4)cc(OC)c1OC
- IC50 [1]: > 20 µM
- IC50 (KB): > 20 µM
- IC50 (A549): > 20 µM
- IC50 (DU-145): > 20 µM

Structure (SMILES): CCS(=O)(=O)NC(=O)N[C@@H]1c2cc3c(cc2[C@@H](c2cc(OC)c(OC)c(OC)c2)[C@H]2C(=O)OC[C@@H]21)OCO3
- IC50 [1]: > 20 µM
- IC50 (KB): > 20 µM
- IC50 (A549): > 20 µM
- IC50 (DU-145): > 20 µM

Structure (SMILES): COc1cc([C@@H]2c3cc4c(cc3[C@@H](NC(=O)NS(=O)(=O)c3ccccc3)[C@H]3COC(=O)[C@H]23)OCO4)cc(OC)c1OC
- IC50 [1]: 1.76 µM
- IC50 (KB): 1.41 µM
- IC50 (A549): 1.6 µM
- IC50 (DU-145): 1.44 µM

Structure (SMILES): COc1cc([C@@H]2c3cc4c(cc3[C@@H](NC(=O)NS(=O)(=O)c3ccc(C)cc3)[C@H]3COC(=O)[C@H]23)OCO4)cc(OC)c1OC
- IC50 [1]: > 20 µM
- IC50 (KB): > 20 µM
- IC50 (A549): > 20 µM
- IC50 (DU-145): > 20 µM

Structure (SMILES): COc1cc([C@@H]2c3cc4c(cc3[C@@H](NC(=O)NS(=O)(=O)c3ccc(Cl)cc3)[C@H]3COC(=O)[C@H]23)OCO4)cc(OC)c1OC
- IC50 [1]: 2.01 µM
- IC50 (KB): 1.72 µM
- IC50 (A549): 1.89 µM
- IC50 (DU-145): 1.75 µM

Structure (SMILES): COc1cc([C@@H]2c3cc4c(cc3[C@@H](NC(=O)NS(C)(=O)=O)[C@H]3COC[C@H]23)OCO4)cc(OC)c1OC
- IC50 [1]: > 20 µM
- IC50 (KB): > 20 µM
- IC50 (A549): > 20 µM
- IC50 (DU-145): > 20 µM

Structure (SMILES): COc1cc([C@@H]2c3cc4c(cc3[C@@H](NC(=O)NS(=O)(=O)c3ccc(C(C)C)cc3)[C@H]3COC[C@H]23)OCO4)cc(OC)c1OC
- IC50 [1]: 13.2 µM
- IC50 (KB): 11 µM
- IC50 (A549): 11.8 µM
- IC50 (DU-145): 11.9 µM

Structure (SMILES): COc1ccc(S(=O)(=O)NC(=O)N[C@@H]2c3cc4c(cc3[C@@H](c3cc(OC)c(OC)c(OC)c3)[C@H]3COC[C@@H]32)OCO4)c(OC)c1
- IC50 [1]: > 20 µM
- IC50 (KB): 12 µM
- IC50 (A549): 14.9 µM
- IC50 (DU-145): 14.3 µM

Structure (SMILES): COc1cc([C@@H]2c3cc4c(cc3[C@@H](NC(=O)NS(C)(=O)=O)[C@H]3COC(=O)[C@H]23)OCO4)cc(OC)c1O
- IC50 [1]: > 20 µM
- IC50 (KB): > 20 µM
- IC50 (A549): > 20 µM
- IC50 (DU-145): > 20 µM

Structure (SMILES): CCS(=O)(=O)NC(=O)N[C@@H]1c2cc3c(cc2[C@@H](c2cc(OC)c(O)c(OC)c2)[C@H]2C(=O)OC[C@@H]21)OCO3
- IC50 [1]: > 20 µM
- IC50 (KB): > 20 µM
- IC50 (A549): > 20 µM
- IC50 (DU-145): > 20 µM

Structure (SMILES): CCCCS(=O)(=O)NC(=O)N[C@@H]1c2cc3c(cc2[C@@H](c2cc(OC)c(O)c(OC)c2)[C@H]2C(=O)OC[C@@H]21)OCO3
- IC50 [1]: 14 µM
- IC50 (KB): 10.9 µM
- IC50 (A549): 7.96 µM
- IC50 (DU-145): 11.9 µM

Structure (SMILES): COc1cc([C@@H]2c3cc4c(cc3[C@@H](O[C@@H]3O[C@@H]5CO[C@@H](C)O[C@H]5[C@H](O)[C@H]3O)[C@H]3COC(=O)[C@H]23)OCO4)cc(OC)c1O [ETOPOSIDE]
- IC50 [1]: > 20 µM

Reference: ChEMBL document CHEMBL3102852, “Design, synthesis and cytotoxic activity of novel sulfonylurea derivatives of podophyllotoxin” (Bioorg Med Chem, 2014)
